Measurements taken from ChEMBL document CHEMBL1165982, “Induction of G(2)/M phase arrest and apoptosis by oridonin in human laryngeal carcinoma cells” (J Nat Prod, 2010).
Activity calls are given as the source filed them. The calls are words filed in the database; no cut-off is given here.

Assays:
Format in all cases: functional, cell-based
[1] = test system: HEp-2; assay: Induction of apoptosis in human Hep2 cells assessed as pro-caspase 3 level at 36 uM by Western blot analysis; conditions: TDE = time-dependent effect
Outline: (§1)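 Treatment: 36 µM for 0, 6, 12 or 24 h, alone or with 2.5 mM N-acetylcysteine or 500 U/mL catalase. Lysis 60 min at 4 °C in Hepes pH 7.4/1% Triton X-100 with phosphatase and protease inhibitors, spin 13000g. Lysates run on 12% SDS-PAGE, blotted to nitrocellulose, probed with polyclonal antibodies, HRP/DAB detection. Representative of ≥3 experiments.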

[2] = test system: HEp-2; assay: Induction of apoptosis in human Hep2 cells at 36 uM after 24 hrs by MTT assay in presence of Ac-LEHD-cmk caspase 9 inhibitor
Outline: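 Pretreatment: HEp-2 (1.2 × 10^4/well, plated 24 h earlier) given caspase-9 inhibitor Ac-LEHD-cmk at 5, 10 or 20 µM for 1 h. Then 36 µM for 24 h. Inhibitory ratio by MTT, n = 3, mean ± SD.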

[3] = test system: HEp-2; assay: Induction of apoptosis in human Hep2 cells at 36 uM after 24 hrs by MTT assay in presence of z-VAD-fmk pan-caspase inhibitor
Outline: (§2)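 HEp-2 cells in RPMI-1640 with 10% FBS at 37 °C, 5% CO2, seeded at 1.2 × 10^4 cells/well and grown 24 h. Pretreated 1 h with z-DEVD-fmk (5 µM, line 1) or z-VAD-fmk (10 µM, line 2), then exposed to 36 µM agent for 24 h, with DMSO below 0.05%. Cell inhibitory ratio read by MTT; n = 3, mean ± SD.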

[4] = test system: HEp-2; assay: Induction of apoptosis in human Hep2 cells at 36 uM after 24 hrs by MTT assay in presence of z-DEVD-fmk caspase 3 inhibitor; outline: as §2
[5] = test system: HEp-2; assay: Induction of apoptosis in human Hep2 cells assessed as increase in pro-apoptotic Bax protein at 36 uM after 24 hrs by Western blot analysis in presence of NAC; outline: as §1
[6] = test system: HEp-2; assay: Induction of apoptosis in human Hep2 cells assessed as decrease in Bcl-2 at 36 uM after 24 hrs by Western blot analysis in presence of NAC; outline: as §1
[7] = test system: HEp-2; assay: Induction of apoptosis in human Hep2 cells assessed as increase in AIF level at 36 uM after 24 hrs by Western blot analysis in presence of NAC; outline: as §1
[8] = test system: HEp-2; assay: Induction of apoptosis in human Hep2 cells assessed as cleaved caspase 3 level at 36 uM after 24 hrs by Western blot analysis in presence of NAC; outline: as §1
[9] = test system: HEp-2; assay: Induction of apoptosis in human Hep2 cells assessed as caspase activated DNase level at 36 uM after 24 hrs by Western blot analysis in presence of NAC; outline: as §1
[10] = test system: HEp-2; assay: Induction of apoptosis in human Hep2 cells assessed as increase in pro-apoptotic Bax protein at 36 uM after 24 hrs by Western blot analysis in presence of CAT; outline: as §1
[11] = test system: HEp-2; assay: Induction of apoptosis in human Hep2 cells assessed as decrease in Bcl-2 at 36 uM after 24 hrs by Western blot analysis in presence of CAT; outline: as §1
[12] = test system: HEp-2; assay: Induction of apoptosis in human Hep2 cells assessed as increase in AIF level at 36 uM after 24 hrs by Western blot analysis in presence of CAT; outline: as §1
[13] = test system: HEp-2; assay: Induction of apoptosis in human Hep2 cells assessed as cleaved caspase 3 level at 36 uM after 24 hrs by Western blot analysis in presence of CAT; outline: as §1
[14] = test system: HEp-2; assay: Induction of apoptosis in human Hep2 cells assessed as caspase activated DNase level at 36 uM after 24 hrs by Western blot analysis in presence of CAT; outline: as §1
[15] = test system: HEp-2; assay: Induction of apoptosis in human Hep2 cells assessed as decrease in cyclin B level at 36 uM after 24 hrs by Western blot analysis; conditions: TDE = time-dependent effect; outline: as §1
[16] = test system: HEp-2; assay: Induction of apoptosis in human Hep2 cells assessed as decrease in cdc2 level at 36 uM after 24 hrs by Western blot analysis; conditions: TDE = time-dependent effect; outline: as §1
[17] = test system: HEp-2; assay: Induction of apoptosis in human Hep2 cells assessed as increase in phospho-cdc2 (Tyr15) level at 36 uM from 6 to 24 hrs by Western blot analysis; outline: as §1
[18] = test system: HEp-2; assay: Induction of apoptosis in human Hep2 cells assessed as increase in phospho-cdc25C (ser216) level at 36 uM from 6 to 24 hrs by Western blot analysis; outline: as §1
[19] = test system: HEp-2; assay: Induction of apoptosis in human Hep2 cells assessed as increase in p21/WAF1 level at 36 uM from 6 to 24 hrs by Western blot analysis; outline: as §1
[20] = test system: HEp-2; assay: Induction of apoptosis in human Hep2 cells assessed as increase in p21/WAF1 level at 36 uM after 24 hrs by Western blot analysis; outline: as §1
[21] = test system: HEp-2; assay: Induction of apoptosis in human Hep2 cells assessed as decrease in cyclin B level at 36 uM after 24 hrs by Western blot analysis in presence of NAC; outline: as §1
[22] = test system: HEp-2; assay: Induction of apoptosis in human Hep2 cells assessed as decrease in cdc2 level at 36 uM after 24 hrs by Western blot analysis in presence of NAC; outline: as §1
[23] = test system: HEp-2; assay: Induction of apoptosis in human Hep2 cells assessed as increase in phospho-cdc2 (Tyr15) level at 36 uM from 6 to 24 hrs by Western blot analysis in presence of NAC; outline: as §1
[24] = test system: HEp-2; assay: Induction of apoptosis in human Hep2 cells assessed as increase in phospho-cdc25C (ser216) level at 36 uM from 6 to 24 hrs by Western blot analysis in presence of NAC; outline: as §1
[25] = test system: HEp-2; assay: Induction of apoptosis in human Hep2 cells assessed as increase in p21/WAF1 level at 36 uM from 6 to 24 hrs by Western blot analysis in presence of NAC; outline: as §1
[26] = test system: HEp-2; assay: Induction of apoptosis in human Hep2 cells assessed as increase in p21/WAF1 level at 36 uM after 24 hrs by Western blot analysis in presence of NAC; outline: as §1

For `C=C1C(=O)[C@]23[C@H](O)[C@H]1CC[C@H]2[C@@]12CO[C@]3(O)[C@@H](O)[C@@H]1C(C)(C)CC[C@@H]2O` [ORIDONIN], the Activity [1] was “tde”, the Activity [2] was “Active” and the Activity [3] was “inactive”. The Activity [4] was “inactive”, the Activity [5] was “inactive” and the Activity [6] was “inactive”. For the same molecule, the Activity [7] was “inactive”, the Activity [8] was “inactive” and the Activity [9] was “inactive”. The Activity [10] was “inactive”, the Activity [11] was “inactive” and the Activity [12] was “inactive”. For the same molecule, the Activity [13] was “inactive”, the Activity [14] was “inactive” and the Activity [15] was “tde”. For the same molecule, the Activity [16] was “tde”, the Activity [17] was “Active” and the Activity [18] was “Active”. For the same molecule, the Activity [19] was “Active”, the Activity [20] was “inactive” and the Activity [21] was “inactive”. For the same molecule, the Activity [22] was “inactive”, the Activity [23] was “inactive” and the Activity [24] was “inactive”. For the same molecule, the Activity [25] was “inactive” and the Activity [26] was “inactive”.
